# According to ChEMBL document CHEMBL1944532, “Synthesis and evaluation of anticancer activity of some novel 6-aryl-2-(p-sulfamylphenyl)-pyridazin-3(2H)-ones” (Eur J Med Chem, 2012):
# Activity calls are given as the source filed them. No cut-off for these calls is given here.
# Assays:
# [1] = system: NCI-H322M; experiment: Cytotoxicity against human NCI-H322M cells assessed as cell growth at 10 uM after 48 hrs by SRB assay; type: functional; conditions: read-out: Activity
# How it was run: (§1)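 NCI primary single-dose screen at 10^-5 M against the full panel of about 60 human tumor cell lines. Cells were in RPMI-1640 with 5% fetal calf serum and 2 mM L-glutamine and preincubated 24 h. Compound was given in DMSO with 48 h exposure. Growth was estimated by sulforhodamine B protein assay.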
# [2] = system: NCI-H522; experiment: Cytotoxicity against human NCI-H522 cells assessed as cell growth at 10 uM after 48 hrs by SRB assay; type: functional; conditions: NCI-H522, 48 h, read-out: Activity; how it was run: as §1
# [3] = system: COLO 205; experiment: Cytotoxicity against human COLO205 cells assessed as cell growth at 10 uM after 48 hrs by SRB assay; type: functional; conditions: COLO 205, 48 h, read-out: Activity
# How it was run: (§2)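 NCI primary single-dose screen at 10^-5 M against the ~60 human tumour cell line panel. Cells grown in RPMI-1640 with 5% fetal calf serum and 2 mM L-glutamine and pre-incubated 24 h before compound addition. Compound added from DMSO solution with 48 h exposure. Growth read by sulforhodamine B protein staining.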
# [4] = system: SF-268; experiment: Cytotoxicity against human SF268 cells assessed as cell growth at 10 uM after 48 hrs by SRB assay; type: functional; conditions: SF-268, 48 h, read-out: Activity; how it was run: as §1
# [5] = system: SK-MEL-28; experiment: Cytotoxicity against human SK-MEL-28 cells assessed as cell growth at 10 uM after 48 hrs by SRB assay; type: functional; conditions: SK-MEL-28, 48 h, read-out: Activity
# How it was run: (§3)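 NCI primary one-dose screen at 10^-5 M against the full panel of about 60 human tumour cell lines, run to the NCI Drug Evaluation Branch protocol.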
# [6] = system: ACHN; experiment: Cytotoxicity against human ACHN cells assessed as cell growth at 10 uM after 48 hrs by SRB assay; type: functional; conditions: read-out: Activity; how it was run: as §2
# [7] = system: TK-10; experiment: Cytotoxicity against human TK10 cells assessed as cell growth at 10 uM after 48 hrs by SRB assay; type: functional; conditions: TK-10, 48 h, read-out: Activity; how it was run: as §3
# [8] = system: HL-60(TB); experiment: Cytotoxicity against human HL-60(TB) cells after 48 hrs by SRB assay; type: functional; conditions: HL-60, 48 h
# How it was run: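 NCI 60-cell-line screen, five-dose assay: cells in RPMI1640 (printed "PMI1640") with 5% fetal calf serum and 2 mM L-glutamine, pre-incubated 24 h before compound addition. Compound in DMSO at 10-4, 10-5, 10-6, 10^-7 and 10^-8 M; continuous 48 h exposure. Growth estimated by sulforhodamine B protein assay; log GI50, TGI and LC50 derived from dose-response.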
# [9] = system: EKVX; experiment: Cytotoxicity against human EKVX cells after 48 hrs by SRB assay; type: functional
# How it was run: (§4)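 NCI ~60-line panel in RPMI-1640 with 5% fetal calf serum and 2 mM L-glutamine, pre-incubated 24 h. Compound in DMSO tested at five 10-fold concentrations (10^-4 to 10^-8 M) with 48 h continuous exposure. Growth measured by sulforhodamine B protein assay. GI50 (50% net growth inhibition), TGI (total inhibition) and LC50 (50% net cell death) derived from dose-response.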
# [10] = system: HOP-62; experiment: Cytotoxicity against human HOP62 cells after 48 hrs by SRB assay; type: functional; conditions: HOP-62, 48 h; how it was run: as §4
# [11] = system: NCI-H322M; experiment: Cytotoxicity against human NCI-H322M cells after 48 hrs by SRB assay; type: functional
# How it was run: (§5)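 NCI five-dose screen on the ~60-line human tumor panel. Cells grown in RPMI-1640 with 5% fetal calf serum and 2 mM L-glutamine, seeded at line-dependent density and preincubated 24 h. Compound added from DMSO at 10-fold dilutions from 10^-4 to 10^-8 M, continuous exposure 48 h. Growth read by sulforhodamine B protein stain. GI50, TGI and LC50 derived per line.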
# [12] = system: NCI-H522; experiment: Cytotoxicity against human NCI-H522 cells after 48 hrs by SRB assay; type: functional; conditions: NCI-H522, 48 h; how it was run: as §5
# [13] = system: U-251; experiment: Cytotoxicity against human U251 cells after 48 hrs by SRB assay; type: functional; conditions: U-251, 48 h
# How it was run: (§6)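 NCI 60-cell-line five-dose screen. Cells were grown in 1640 medium with 5% fetal calf serum and 2 mM L-glutamine, with inoculum density set by cell line, and pre-incubated 24 h. Compound in DMSO was added at 10^-4 to 10^-8 M (10-fold steps) with 48 h continuous exposure. Growth was read by SRB protein assay, and GI50, TGI and LC50 were derived from dose-response.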
# [14] = system: SK-MEL-28; experiment: Cytotoxicity against human SK-MEL-28 cells after 48 hrs by SRB assay; type: functional; conditions: SK-MEL-28, 48 h; how it was run: as §6
# [15] = system: SK-MEL-5; experiment: Cytotoxicity against human SK-MEL-5 cells after 48 hrs by SRB assay; type: functional; conditions: SK-MEL-5, 48 h; how it was run: as §6
# [16] = system: OVCAR-5; experiment: Cytotoxicity against human OVCAR5 cells after 48 hrs by SRB assay; type: functional; conditions: OVCAR-5, 48 h; how it was run: as §5
# [17] = system: NCI/ADR-RES; experiment: Cytotoxicity against human NCI/ADR-RES cells after 48 hrs by SRB assay; type: functional; how it was run: as §5
# [18] = system: 786-0; experiment: Cytotoxicity against human 786-0 cells after 48 hrs by SRB assay; type: functional; conditions: 786-0, 48 h; how it was run: as §4
# [19] = system: CAKI-1; experiment: Cytotoxicity against human Caki1 cells after 48 hrs by SRB assay; type: functional; conditions: CAKI-1, 48 h; how it was run: as §4
# [20] = system: MDA-MB-231; experiment: Antitumor activity against human MDA-MB-231 cells implanted in mouse dosed qd for 4 days by formazan dye-based hollow fiber assay; type: functional, organism-based
# How it was run: (§7)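 Cells grown inside polyvinylidene fluoride hollow fibers; each line implanted into both intraperitoneal and subcutaneous compartments in mice. Compound given ip at two doses on a QD x 4 schedule. Fibers then recovered and viable cell mass measured by formazan dye conversion. Scored 2 per dose giving ≥50% reduction in viable cell mass (%T/C 50).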
# [21] = system: MDA-MB-435; experiment: Antitumor activity against human MDA-MB-435 cells implanted in mouse dosed qd for 4 days by formazan dye-based hollow fiber assay; type: functional, organism-based; how it was run: as §7
smiles,measurement,setting,value
CCc1ccc(-c2ccc(=O)n(-c3ccc(S(N)(=O)=O)cc3)n2)cc1,growth at 10 µM,[1],115%
same,growth at 10 µM,[2],-33.6%
same,growth at 10 µM,[3],26%
same,growth at 10 µM,[4],42%
same,growth at 10 µM,[5],49.4%
same,growth at 10 µM,[6],60.3%
same,growth at 10 µM,[7],76.8%
same,LC50,[8],> 100 µM
same,GI50,[8]; read-out: GI50,0.376 µM
same,GI50,[8]; read-out: pGI50 (converted),0.38 µM
same,TGI,[8]; read-out: pTGI (converted),3.02 µM
same,LC50 (50% net cell death),[9],> 100 µM
same,GI50,[9]; read-out: GI50,2.79 µM
same,GI50,[9]; read-out: pGI50 (converted),2.82 µM
same,TGI,[9]; read-out: pTGI,> 100 µM
same,LC50,[10],70.8 µM
same,GI50,[10]; read-out: GI50,2.48 µM
same,GI50,[10]; read-out: pGI50 (converted),2.45 µM
same,TGI,[10]; read-out: pTGI (converted),22.4 µM
same,LC50,[11],> 100 µM
same,GI50,[11]; read-out: GI50,14.3 µM
same,GI50,[11]; read-out: pGI50 (converted),14.1 µM
same,TGI,[11]; read-out: pTGI (converted),100 µM
same,LC50,[12],> 100 µM
same,GI50,[12]; read-out: GI50,0.0966 µM
same,GI50,[12]; read-out: pGI50 (converted),0.0955 µM
same,TGI,[12]; read-out: pTGI (converted),0.631 µM
same,LC50,[13],> 100 µM
same,GI50,[13]; read-out: GI50,1.58 µM
same,GI50,[13]; read-out: pGI50 (converted),1.58 µM
same,TGI,[13]; read-out: pTGI (converted),24 µM
same,LC50,[14],> 100 µM
same,GI50,[14]; read-out: GI50,1.37 µM
same,GI50,[14]; read-out: pGI50 (converted),1.38 µM
same,TGI,[14]; read-out: pTGI,> 100 µM
same,LC50,[15],> 100 µM
same,GI50,[15]; read-out: GI50,0.453 µM
same,GI50,[15]; read-out: pGI50 (converted),0.457 µM
same,TGI,[15]; read-out: pTGI (converted),7.59 µM
same,LC50,[16],> 100 µM
same,GI50,[16]; read-out: GI50,41.4 µM
same,GI50,[16]; read-out: pGI50 (converted),41.7 µM
same,TGI,[16]; read-out: pTGI,> 100 µM
same,LC50,[17],> 100 µM
same,GI50,[17]; read-out: GI50,0.314 µM
same,GI50,[17]; read-out: pGI50 (converted),0.316 µM
same,TGI,[17]; read-out: pTGI (converted),12.9 µM
same,LC50 (50% net cell kill),[18],> 100 µM
same,GI50,[18]; read-out: GI50,10.2 µM
same,GI50,[18]; read-out: pGI50 (converted),10.2 µM
same,TGI,[18]; read-out: pTGI (converted),63.1 µM
same,LC50 (concentration causing 50% net cell death),[19],> 100 µM
same,GI50,[19]; read-out: GI50,2.73 µM
same,GI50,[19]; read-out: pGI50 (converted),2.75 µM
same,TGI,[19]; read-out: pTGI,> 100 µM
same,Activity,[20],inactive
same,Activity,[21],inactive
